In ChEMBL document CHEMBL3739347, “Tubulin modulating antifungal and antiproliferative pyrazinone derivatives” (Bioorg Med Chem, 2016):
The source made the active and inactive calls. No cut-off for these calls is given here.

Assays:
Puccinia triticina [1] = assay: Antifungal activity against Puccinia recondita f. sp. tritici infected in wheat seedlings at 10 ppm relative to control; format: functional
Summary of the method: (§1)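 Test suspension sprayed to run-off on Stevens wheat seedlings. Next day inoculated with a Puccinia recondita f. sp. tritici spore suspension. Held 24 h in a saturated atmosphere at 20 °C, then 7 days in a 20 °C growth chamber before disease rating. Rates in ppm. Given as percent control versus untreated control plants.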

Botrytis cinerea [2] = assay: Antifungal activity against Botryotinia fuckeliana infected in orange pixie tomato seedlings at 10 ppm relative to control; format: functional
Summary of the method: (§2)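 Orange Pixie tomato seedlings sprayed to run-off with test suspension, then inoculated next day with a Botryotinia fuckeliana spore suspension. Kept saturated at 20 °C for 48 h, then 1 more day at 24 °C in a growth chamber before rating. Rates in ppm. Expressed as percent control relative to untreated control plants.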

Botrytis cinerea [3] = assay: Antifungal activity against Botryotinia fuckeliana infected in orange pixie tomato seedlings at 40 ppm relative to control; format: functional; summary of the method: as §2
Parastagonospora nodorum [4] = assay: Antifungal activity against Stagonospora nodorum infected in wheat seedlings at 10 ppm relative to control; format: functional
Summary of the method: (§3)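 Wheat seedlings, treated the day before, inoculated with a Stagonospora nodorum spore suspension. Held in a saturated atmosphere at 20 °C for 48 h, then 5 days in a growth chamber at 22 °C, then disease rated. Rates in ppm. Scored as percent control relative to untreated control plants.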

Parastagonospora nodorum [5] = assay: Antifungal activity against Stagonospora nodorum infected in wheat seedlings at 40 ppm relative to control; format: functional; summary of the method: as §3
Botrytis cinerea [6] = assay: Antifungal activity against Botryotinia fuckeliana infected in orange pixie tomato seedlings at 200 ppm relative to control; format: functional; summary of the method: as §2
Puccinia triticina [7] = assay: Antifungal activity against Puccinia recondita f. sp. tritici infected in wheat seedlings at 200 ppm relative to control; format: functional; summary of the method: as §1
Puccinia triticina [8] = assay: Antifungal activity against Puccinia recondita f. sp. tritici infected in wheat seedlings at 40 ppm relative to control; format: functional; summary of the method: as §1
Parastagonospora nodorum [9] = assay: Antifungal activity against Stagonospora nodorum infected in wheat seedlings at 200 ppm relative to control; format: functional; summary of the method: as §3
[10] = Antiproliferative activity against human Rhabdomyosarcoma cells after 96 hrs by MTS assay; format: functional, cell-based; details: Rhabdomyosarcoma cell
Summary of the method: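 Rhabdomyosarcoma cells (ATCC CCL-136) seeded at 10,000 cells/well and allowed to adhere 1–3 h. Medium then replaced with compound-containing medium over a concentration range. Grown 96 h at 37 °C, 5% CO2. Viable cells read by MTS/PMS formazan after 3–4 h at 37 °C, absorbance 490 nm. Data normalized to solvent-only wells; IC50 in nM.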

Puccinia triticina [11] = assay: Antifungal activity against Puccinia recondita f. sp. tritici infected in wheat seedlings at 2 ppm relative to control; format: functional; summary of the method: as §1
Botrytis cinerea [12] = assay: Antifungal activity against Botryotinia fuckeliana infected in orange pixie tomato seedlings at 2 ppm relative to control; format: functional; summary of the method: as §2
Parastagonospora nodorum [13] = assay: Antifungal activity against Stagonospora nodorum infected in wheat seedlings at 2 ppm relative to control; format: functional; summary of the method: as §3
Tubulin (Bos taurus) [14] = target: T1, Tubulin (Bos taurus) (UniProt Q6B856+Q862L2+Q862F3); assay: Induction of bovine tubulin polymerization at 10 uM by microplate reader; format: protein assay
Summary of the method: (§4)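 Purified bovine tubulin at 4 mg/ml in 80 mM PIPES pH 6.9, 0.5 mM EGTA, 2 mM MgCl2, 1 mM GTP. Compound added at reaction start at constant DMSO. Polymerization started at 37 °C and followed over time by absorbance at 340 nm. Controls: paclitaxel 10 µM (positive) and 0.5% DMSO (negative).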

Tubulin (Bos taurus) [15] = target: T1, Tubulin (Bos taurus); assay: Induction of bovine tubulin polymerization at 3 uM by microplate reader; format: protein assay; summary of the method: as §4

Activity (Tubulin (Bos taurus) [14]) | Activity (Tubulin (Bos taurus) [15]) | SMILES | Activity (Puccinia triticina [1]) | Activity (Botrytis cinerea [2]) | Activity (Botrytis cinerea [3]) | Activity (Parastagonospora nodorum [4]) | Activity (Parastagonospora nodorum [5]) | Activity (Botrytis cinerea [6]) | Activity (Puccinia triticina [7]) | Activity (Puccinia triticina [8]) | Activity (Parastagonospora nodorum [9]) | IC50 [10] | Activity (Puccinia triticina [11]) | Activity (Botrytis cinerea [12]) | Activity (Parastagonospora nodorum [13])
– | – | O=c1c(-n2cccn2)nc(Cl)c(-c2c(F)cc(F)cc2F)n1C1CCCCC1 | 89% | 99% | 99% | 73% | 99% | 99% | 99% | 97% | 100% | – | – | – | –
– | – | CC[C@H](C)Cn1c(-c2c(F)cc(OC)cc2F)c(Cl)nc(-n2cccn2)c1=O | 100% | 99% | 99% | 100% | 100% | 99% | 100% | 100% | 100% | 10 nM | 99% | 99% | 69%
– | – | CC[C@H](C)Cn1c(-c2c(F)cccc2F)c(Cl)nc(C#N)c1=O | – | – | 99% | – | 0% | 99% | 96% | 74% | 0% | – | – | – | –
– | – | CC(C)Cn1c(-c2ccc(F)cc2Cl)c(Cl)nc(-n2cccn2)c1=O | 100% | 100% | 100% | 99% | 100% | 100% | 100% | 100% | 100% | – | 83% | 100% | 0%
– | – | CC(C)Cn1c(C2CCCC2)c(Cl)nc(-n2cccn2)c1=O | – | – | 99% | – | 0% | 100% | 100% | 91% | 0% | – | – | – | –
– | – | CC[C@H](C)Cn1c(-c2c(F)cccc2F)c(Cl)nc(-n2ccnn2)c1=O | 67% | 33% | 81% | 0% | 0% | 98% | 73% | 67% | 73% | – | – | – | –
– | – | CC[C@H](C)Cn1c(-c2c(F)cc(OCCCN(C)C)cc2F)c(Cl)nc(-n2cccn2)c1=O | 89% | 94% | 94% | 0% | 0% | – | 100% | 99% | 94% | 1.3 nM | 0% | 0% | 0%
– | – | CC[C@H](C)Cn1c(-c2c(F)cc(OCCN(C)C)cc2F)c(Cl)nc(-n2cccn2)c1=O | 55% | 0% | 68% | – | – | 99% | 100% | 91% | – | 210 nM | – | – | –
Active | – | CC(=O)O[C@H]1C(=O)[C@@]2(C)[C@H]([C@H](OC(=O)c3ccccc3)[C@]3(O)C[C@H](OC(=O)[C@H](O)[C@@H](NC(=O)c4ccccc4)c4ccccc4)C(C)=C1C3(C)C)[C@]1(OC(C)=O)CO[C@@H]1C[C@@H]2O [PACLITAXEL] | – | – | – | – | – | 0% | 95% | – | 91% | 8.4 nM | – | – | –
– | – | CC(C)Cn1c(-c2c(F)cccc2F)c(Cl)nc(-c2ccccn2)c1=O | – | – | 99% | – | 0% | 100% | 99% | 85% | 99% | – | – | – | –
– | – | CC(C)Cn1c(C2CC2)c(Cl)nc(-n2cccn2)c1=O | – | – | 0% | – | 0% | 0% | 0% | 0% | 0% | – | – | – | –
– | Active | CC(C)Cn1c(-c2c(F)cccc2F)c(Cl)nc(-n2cccn2)c1=O | 100% | 97% | 99% | 92% | 99% | – | – | 100% | – | – | 28% | 75% | 0%
